Here are results for one substance from article PMC8756568 (ACS Omega, 2021).

In experiment [1] the test system is Huh-7 cells. Description: cellular uptake in Huh-7 cells. It counts as cell-based, human. The following applies: n = 3. In a few lines: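 Huh-7 cells were seeded at 1×10^5 per well in DMEM/10% FBS. Radiolabeled tracer (740 KBq/1 mL medium) was added, with incubation at 37 or 4 °C for 5, 10, 20, 40, 60 and 80 min. Cells were washed three times with cold PBS and lysed in 0.5 M NaOH. Lysate radioactivity was gamma-counted.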

Experiment [2] has as its system B16F10 cells. Put plainly: cellular internalization in B16F10 cells. The following applies: n = 3. It counts as cell-based, mouse.

As for “NODAGA-Ahx-CWRLRWHSPLKGM-OH [[^64Cu]CM-3]”, the “in vitro cellular internalization” value in experiment [1] and in experiment [2] was “weaker binding” throughout.
